In ChEMBL document CHEMBL4732118, “Discovery of indazole-pyridinone derivatives as a novel class of potent and selective MNK1/2 kinase inhibitors that protecting against endotoxin-induced septic shock” (Eur J Med Chem, 2021):
Values after ≈ are worked out from the molar mass of the structure shown.

Key:
[1] = AUC (0 to t) in CD-1 mouse at 5 mg/kg, po by LC-MS analysis; format: ADME, organism-based; design: dose 5 mg/kg; details: in vivo
Outline: (§1)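 Female CD-1 mice, 5 weeks old, 3 per time point. Dosed at 10 µl/g, DMSO solution diluted in Captisol, p.o. 5 mg/kg or i.v. 2 mg/kg. Sacrifice at 5, 15, 30 min and 1, 2, 4, 7, 24 h. Plasma acetonitrile-precipitated, quantified by LC-MS/MS (C18, positive H-ESI, SRM) against a calibration curve in blank mouse plasma.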

[2] = Kinetic solubility of compound in pH 7.4 Soerensen's buffer at 500 uM measured after […] by UV-VIS absorption spectrophotometry; format: physicochemical; details: time 1.5 hrs, read-out: Kinetic_solubility
[3] = Cmax in CD-1 mouse at 5 mg/kg, po by LC-MS analysis; format: ADME, organism-based; design: route oral, dose 5 mg/kg; details: in vivo; outline: as §1
[4] = Oral bioavailability in CD-1 mouse at 5 mg/kg by LC-MS analysis; format: ADME, organism-based; details: in vivo
Outline: (§2)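 Female CD-1 mice, 5 weeks old, 3 animals per time point. Compound dissolved in DMSO, diluted in Captisol, given p.o. at 5 mg/kg or i.v. at 2 mg/kg. Animals sacrificed at 5, 15 and 30 min and 1, 2, 4, 7 and 24 h. Plasma precipitated with cold acetonitrile and quantified by LC-MS/MS (SRM, positive H-ESI) against a blank mouse plasma calibration curve.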

[5] = Kinetic solubility of compound in water at 500 uM measured after […] by UV-VIS absorption spectrophotometry; format: physicochemical; details: time 1.5 hrs, read-out: Kinetic_solubility
[6] = AUC (0 to infinity) in CD-1 mouse at 2 mg/kg, iv by LC-MS analysis; format: ADME, organism-based; design: route intravenous, time infinity, dose 2 mg/kg; details: in vivo; outline: as §1
[7] = Tmax in CD-1 mouse at 2 mg/kg, iv by LC-MS analysis; format: ADME, organism-based; details: in vivo; outline: as §2
[8] = AUC (0 to infinity) in CD-1 mouse at 5 mg/kg, po by LC-MS analysis; format: ADME, organism-based; design: time infinity, route oral, dose 5 mg/kg; details: in vivo; outline: as §1
[9] = Cmax in CD-1 mouse at 2 mg/kg, iv by LC-MS analysis; format: ADME, organism-based; design: route intravenous, dose 2 mg/kg; details: in vivo; outline: as §1
[10] = Tmax in CD-1 mouse at 5 mg/kg, po by LC-MS analysis; format: ADME, organism-based; details: in vivo; outline: as §2
[11] = AUC (0 to t) in CD-1 mouse at 2 mg/kg, iv by LC-MS analysis; format: ADME, organism-based; design: dose 2 mg/kg; details: in vivo; outline: as §1

Row | AUCt [1] [ng·h/mL] | solubility kinetic at […], 500 µM [2] [µM] | Cmax [3] [ng/mL] | bioavailability [4] [%] | solubility kinetic at […], 500 µM [5] [µM] | AUC [6] [ng·h/mL] | Tmax [7] [min] | AUC [8] [ng·h/mL] | Cmax [9] [ng/mL] | Tmax [10] [min] | AUCt [11] [ng·h/mL] | SMILES
1 | 2150 | 172 (≈ 60.3 µg/mL) | 1050 | 100 | 275 (≈ 96.5 µg/mL) | 855 | 4.8 | 2410 | 1490 | 15 | 834 | Nc1n[nH]c2cc(-c3ccc(=O)n(Cc4cccc(Cl)c4)c3)ccc12
2 | 517 | 466 (≈ 156 µg/mL) | 335 | 33 | > 500 | 677 | 4.8 | 674 | 1670 | 15 | 629 | Nc1n[nH]c2cc(-c3ccc(=O)n(Cc4ccccc4F)c3)ccc12
